How the values were obtained:
[1] = biological target: Calcium/calmodulin-dependent protein kinase kinase 1 (Homo sapiens) (UniProt Q8N5S9); assay: Inhibition of human recombinant CaMKK1 at 40 nM in presence of ATP by radiometric assay relative to control
[2] = biological target: Dual specificity protein kinase CLK1 (Homo sapiens) (UniProt P49759); assay: Inhibition of human recombinant CLK1 at 40 nM in presence of ATP by radiometric assay relative to control
[3] = biological target: Tyrosine-protein kinase receptor UFO (Homo sapiens) (UniProt P30530); assay: Inhibition of human recombinant AXL at 40 nM related to control ULK1
In short: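 Radiometric activity assays in a panel of 327 human recombinant kinases, each run in duplicate at one inhibitor concentration. Activity remaining is expressed as percent of vehicle control, and percent inhibition is calculated as 100% minus percent activity remaining.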

[4] = biological target: Mast/stem cell growth factor receptor Kit (Homo sapiens) (UniProt P10721); assay: Inhibition of human recombinant KIT at 40 nM related to control ULK1
[5] = biological target: Calcium/calmodulin-dependent protein kinase type II subunit alpha (Homo sapiens) (UniProt Q9UQM7); assay: Inhibition of human recombinant CaMK2a at 15 nM in presence of ATP by radiometric assay relative to control
[6] = biological target: Transient receptor potential cation channel subfamily M member 7 (Homo sapiens) (UniProt Q96QT4); assay: Inhibition of human recombinant ChaK1 at 15 nM related to control ULK1
[7] = biological target: Casein kinase I isoform gamma-3 (Homo sapiens) (UniProt Q9Y6M4); assay: Inhibition of human recombinant CK1g3 at 15 nM related to control ULK1
[8] = biological target: T1, Tyrosine-protein kinase JAK3 (Homo sapiens) (UniProt P52333); assay: Inhibition of human recombinant JAK3 at 500 nM in presence of ATP by radiometric assay relative to control
T1 sequence (whole entry): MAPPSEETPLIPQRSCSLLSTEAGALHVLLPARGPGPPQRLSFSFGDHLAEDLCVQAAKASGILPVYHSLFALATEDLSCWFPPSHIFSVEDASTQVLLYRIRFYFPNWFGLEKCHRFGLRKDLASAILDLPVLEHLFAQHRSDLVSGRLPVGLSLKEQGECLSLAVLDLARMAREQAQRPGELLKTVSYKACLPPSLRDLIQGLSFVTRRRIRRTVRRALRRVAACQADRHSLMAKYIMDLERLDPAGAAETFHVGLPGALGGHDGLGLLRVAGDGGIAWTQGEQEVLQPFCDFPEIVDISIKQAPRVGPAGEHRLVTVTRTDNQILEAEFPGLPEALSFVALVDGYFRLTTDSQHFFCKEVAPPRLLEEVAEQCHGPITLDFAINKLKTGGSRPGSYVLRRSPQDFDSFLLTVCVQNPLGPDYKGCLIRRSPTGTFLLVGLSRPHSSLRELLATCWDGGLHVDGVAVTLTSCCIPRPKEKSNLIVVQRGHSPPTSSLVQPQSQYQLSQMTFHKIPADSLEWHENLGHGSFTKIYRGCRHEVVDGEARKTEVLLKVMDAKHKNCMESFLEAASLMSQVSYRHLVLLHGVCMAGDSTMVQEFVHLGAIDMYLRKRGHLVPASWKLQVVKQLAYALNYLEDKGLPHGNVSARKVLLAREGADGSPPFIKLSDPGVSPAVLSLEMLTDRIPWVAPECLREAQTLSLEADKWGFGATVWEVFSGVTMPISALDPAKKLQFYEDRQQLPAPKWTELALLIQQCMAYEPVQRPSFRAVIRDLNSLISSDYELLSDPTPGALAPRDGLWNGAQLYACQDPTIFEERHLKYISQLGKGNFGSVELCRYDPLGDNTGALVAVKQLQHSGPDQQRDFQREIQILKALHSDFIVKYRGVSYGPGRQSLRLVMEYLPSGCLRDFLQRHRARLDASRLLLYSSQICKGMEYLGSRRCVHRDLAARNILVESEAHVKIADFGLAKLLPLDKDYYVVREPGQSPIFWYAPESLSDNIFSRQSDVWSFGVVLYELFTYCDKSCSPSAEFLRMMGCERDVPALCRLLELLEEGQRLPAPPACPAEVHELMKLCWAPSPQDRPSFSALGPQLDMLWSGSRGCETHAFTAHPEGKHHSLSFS

[9] = biological target: T2, Aurora kinase C (Homo sapiens) (UniProt Q9UQB9); assay: Inhibition of human recombinant AurC at 500 nM related to control ULK1
T2 sequence (whole entry): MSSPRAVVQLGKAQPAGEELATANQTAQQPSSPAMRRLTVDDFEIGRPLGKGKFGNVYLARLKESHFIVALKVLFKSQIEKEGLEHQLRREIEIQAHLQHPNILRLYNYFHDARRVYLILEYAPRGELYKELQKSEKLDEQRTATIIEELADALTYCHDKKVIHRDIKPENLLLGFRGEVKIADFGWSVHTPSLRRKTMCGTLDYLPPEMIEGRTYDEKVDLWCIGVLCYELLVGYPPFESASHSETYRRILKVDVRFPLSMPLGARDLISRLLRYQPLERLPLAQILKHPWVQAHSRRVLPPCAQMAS

[10] = biological target: Protein-tyrosine kinase 6 (Homo sapiens) (UniProt Q13882); assay: Inhibition of human recombinant BRK at 500 nM related to control ULK1
[11] = biological target: T3, Testis-specific serine/threonine-protein kinase 1 (Homo sapiens) (UniProt Q9BXA7); assay: Inhibition of human recombinant TSSK1 at 500 nM related to control ULK1
T3 sequence (whole entry): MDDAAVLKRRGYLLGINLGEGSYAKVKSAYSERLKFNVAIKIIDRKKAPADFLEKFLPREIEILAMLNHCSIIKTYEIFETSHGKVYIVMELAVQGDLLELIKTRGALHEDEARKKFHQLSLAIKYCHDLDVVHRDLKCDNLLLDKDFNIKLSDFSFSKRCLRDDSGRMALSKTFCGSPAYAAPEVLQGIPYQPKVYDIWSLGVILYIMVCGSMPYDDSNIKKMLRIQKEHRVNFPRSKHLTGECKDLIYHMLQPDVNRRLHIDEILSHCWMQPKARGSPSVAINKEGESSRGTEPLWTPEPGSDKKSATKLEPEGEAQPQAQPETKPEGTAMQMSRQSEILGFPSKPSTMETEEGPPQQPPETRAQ

[12] = biological target: Rhodopsin kinase GRK7 (Homo sapiens) (UniProt Q8WTQ7); assay: Inhibition of human recombinant GPRK7 at 500 nM related to control ULK1

Sequence of Calcium/calmodulin-dependent protein kinase kinase 1 (Homo sapiens) (Q8N5S9 whole entry, looked up): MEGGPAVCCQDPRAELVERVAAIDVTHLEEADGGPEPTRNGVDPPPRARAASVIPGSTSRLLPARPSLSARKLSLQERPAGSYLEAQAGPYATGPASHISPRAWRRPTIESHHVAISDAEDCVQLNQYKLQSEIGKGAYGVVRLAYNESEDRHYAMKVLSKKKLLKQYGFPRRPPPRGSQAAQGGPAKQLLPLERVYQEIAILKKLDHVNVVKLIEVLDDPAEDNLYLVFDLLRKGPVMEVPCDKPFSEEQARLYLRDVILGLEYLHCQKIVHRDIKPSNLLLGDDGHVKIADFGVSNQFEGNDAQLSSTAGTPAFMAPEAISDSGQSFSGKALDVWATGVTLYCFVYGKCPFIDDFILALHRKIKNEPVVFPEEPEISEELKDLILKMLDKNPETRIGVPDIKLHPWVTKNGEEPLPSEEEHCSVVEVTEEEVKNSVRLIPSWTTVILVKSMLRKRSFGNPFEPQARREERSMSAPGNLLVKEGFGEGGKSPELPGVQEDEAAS
Sequence of Transient receptor potential cation channel subfamily M member 7 (Homo sapiens) (Q96QT4 whole entry, canonical isoform): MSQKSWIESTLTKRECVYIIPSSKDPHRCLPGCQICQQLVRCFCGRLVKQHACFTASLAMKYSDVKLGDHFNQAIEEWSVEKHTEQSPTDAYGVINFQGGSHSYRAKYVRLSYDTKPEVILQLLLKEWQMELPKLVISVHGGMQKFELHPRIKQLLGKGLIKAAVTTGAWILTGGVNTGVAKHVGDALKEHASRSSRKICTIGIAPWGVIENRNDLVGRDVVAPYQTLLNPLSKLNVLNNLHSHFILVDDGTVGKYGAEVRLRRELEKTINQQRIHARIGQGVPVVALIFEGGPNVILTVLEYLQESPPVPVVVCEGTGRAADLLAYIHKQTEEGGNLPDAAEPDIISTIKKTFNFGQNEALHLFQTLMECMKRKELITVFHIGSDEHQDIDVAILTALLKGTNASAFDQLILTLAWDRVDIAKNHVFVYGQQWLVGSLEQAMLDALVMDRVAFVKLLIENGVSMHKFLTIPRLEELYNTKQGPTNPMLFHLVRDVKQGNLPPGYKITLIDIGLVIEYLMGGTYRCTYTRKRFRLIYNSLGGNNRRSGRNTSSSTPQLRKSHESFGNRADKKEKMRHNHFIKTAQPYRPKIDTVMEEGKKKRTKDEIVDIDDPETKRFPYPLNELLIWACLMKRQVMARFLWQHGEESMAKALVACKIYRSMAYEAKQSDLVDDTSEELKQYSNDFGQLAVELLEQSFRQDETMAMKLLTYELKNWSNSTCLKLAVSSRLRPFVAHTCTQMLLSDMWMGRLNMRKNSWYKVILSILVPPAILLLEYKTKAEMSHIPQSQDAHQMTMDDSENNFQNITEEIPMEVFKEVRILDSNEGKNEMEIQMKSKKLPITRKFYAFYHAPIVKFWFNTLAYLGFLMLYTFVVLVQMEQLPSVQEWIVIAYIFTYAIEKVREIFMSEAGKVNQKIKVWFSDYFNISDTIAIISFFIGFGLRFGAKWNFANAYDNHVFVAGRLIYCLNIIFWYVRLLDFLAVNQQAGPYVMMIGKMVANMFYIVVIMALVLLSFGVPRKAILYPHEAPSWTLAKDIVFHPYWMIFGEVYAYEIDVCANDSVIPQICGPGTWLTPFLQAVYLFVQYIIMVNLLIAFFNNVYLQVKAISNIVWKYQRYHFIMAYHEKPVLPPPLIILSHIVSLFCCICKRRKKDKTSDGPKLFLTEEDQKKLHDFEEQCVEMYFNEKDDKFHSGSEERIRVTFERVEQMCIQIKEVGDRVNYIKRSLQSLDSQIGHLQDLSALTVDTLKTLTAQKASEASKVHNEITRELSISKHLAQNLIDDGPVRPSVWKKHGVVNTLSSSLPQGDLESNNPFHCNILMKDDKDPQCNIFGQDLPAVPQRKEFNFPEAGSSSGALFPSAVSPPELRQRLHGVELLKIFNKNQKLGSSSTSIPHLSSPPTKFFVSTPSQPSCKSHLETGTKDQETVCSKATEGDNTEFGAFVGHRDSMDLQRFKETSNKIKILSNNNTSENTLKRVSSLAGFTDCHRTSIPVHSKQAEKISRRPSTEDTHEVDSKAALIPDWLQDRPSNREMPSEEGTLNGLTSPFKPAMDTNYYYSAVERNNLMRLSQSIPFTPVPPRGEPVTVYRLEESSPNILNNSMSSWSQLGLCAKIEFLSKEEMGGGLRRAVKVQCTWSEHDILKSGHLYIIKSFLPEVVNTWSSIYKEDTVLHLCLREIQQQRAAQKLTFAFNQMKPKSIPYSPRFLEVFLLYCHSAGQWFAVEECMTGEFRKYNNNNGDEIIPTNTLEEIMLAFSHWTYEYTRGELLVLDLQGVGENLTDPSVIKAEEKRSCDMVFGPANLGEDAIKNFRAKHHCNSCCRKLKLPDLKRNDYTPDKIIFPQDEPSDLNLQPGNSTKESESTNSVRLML
Sequence of Protein-tyrosine kinase 6 (Homo sapiens) (Q13882 whole entry, looked up): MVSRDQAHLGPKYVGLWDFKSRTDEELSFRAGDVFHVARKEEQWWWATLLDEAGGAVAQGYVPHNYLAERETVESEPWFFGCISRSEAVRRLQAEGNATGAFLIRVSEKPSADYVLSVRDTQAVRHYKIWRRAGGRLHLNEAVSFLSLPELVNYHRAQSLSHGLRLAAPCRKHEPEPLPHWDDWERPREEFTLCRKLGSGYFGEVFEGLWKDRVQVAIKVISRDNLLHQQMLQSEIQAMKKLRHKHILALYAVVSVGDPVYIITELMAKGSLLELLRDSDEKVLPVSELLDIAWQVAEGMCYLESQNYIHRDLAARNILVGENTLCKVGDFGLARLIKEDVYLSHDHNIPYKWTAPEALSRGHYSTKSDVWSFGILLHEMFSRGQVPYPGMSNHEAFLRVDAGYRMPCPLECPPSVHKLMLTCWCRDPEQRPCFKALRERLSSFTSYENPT
Sequence of Dual specificity protein kinase CLK1 (Homo sapiens) (P49759 whole entry, looked up): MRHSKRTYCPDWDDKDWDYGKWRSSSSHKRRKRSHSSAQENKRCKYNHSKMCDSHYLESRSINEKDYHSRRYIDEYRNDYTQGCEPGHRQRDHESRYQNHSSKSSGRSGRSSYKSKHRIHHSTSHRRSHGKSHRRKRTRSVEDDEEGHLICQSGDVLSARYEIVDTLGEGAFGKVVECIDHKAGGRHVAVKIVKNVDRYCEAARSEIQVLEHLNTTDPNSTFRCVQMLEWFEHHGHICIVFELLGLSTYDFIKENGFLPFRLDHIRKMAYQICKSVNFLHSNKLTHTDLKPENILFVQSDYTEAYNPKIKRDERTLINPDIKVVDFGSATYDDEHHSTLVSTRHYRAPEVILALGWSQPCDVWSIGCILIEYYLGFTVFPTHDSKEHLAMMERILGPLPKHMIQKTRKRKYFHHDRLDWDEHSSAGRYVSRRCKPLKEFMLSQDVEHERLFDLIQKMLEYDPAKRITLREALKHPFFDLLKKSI
Sequence of Calcium/calmodulin-dependent protein kinase type II subunit alpha (Homo sapiens) (Q9UQM7 whole entry): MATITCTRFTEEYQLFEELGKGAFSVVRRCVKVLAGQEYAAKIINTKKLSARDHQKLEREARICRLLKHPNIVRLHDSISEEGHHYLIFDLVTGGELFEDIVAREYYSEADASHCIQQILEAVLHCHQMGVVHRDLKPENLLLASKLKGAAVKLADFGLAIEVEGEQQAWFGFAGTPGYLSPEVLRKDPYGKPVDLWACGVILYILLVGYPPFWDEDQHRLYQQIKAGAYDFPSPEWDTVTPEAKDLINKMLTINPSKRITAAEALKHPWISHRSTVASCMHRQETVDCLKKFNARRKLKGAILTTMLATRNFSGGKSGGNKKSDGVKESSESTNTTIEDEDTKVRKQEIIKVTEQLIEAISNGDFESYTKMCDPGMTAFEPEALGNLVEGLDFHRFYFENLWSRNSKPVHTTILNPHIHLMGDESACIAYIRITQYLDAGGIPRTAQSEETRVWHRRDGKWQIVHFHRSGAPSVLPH
Sequence of Mast/stem cell growth factor receptor Kit (Homo sapiens) (P10721 whole entry): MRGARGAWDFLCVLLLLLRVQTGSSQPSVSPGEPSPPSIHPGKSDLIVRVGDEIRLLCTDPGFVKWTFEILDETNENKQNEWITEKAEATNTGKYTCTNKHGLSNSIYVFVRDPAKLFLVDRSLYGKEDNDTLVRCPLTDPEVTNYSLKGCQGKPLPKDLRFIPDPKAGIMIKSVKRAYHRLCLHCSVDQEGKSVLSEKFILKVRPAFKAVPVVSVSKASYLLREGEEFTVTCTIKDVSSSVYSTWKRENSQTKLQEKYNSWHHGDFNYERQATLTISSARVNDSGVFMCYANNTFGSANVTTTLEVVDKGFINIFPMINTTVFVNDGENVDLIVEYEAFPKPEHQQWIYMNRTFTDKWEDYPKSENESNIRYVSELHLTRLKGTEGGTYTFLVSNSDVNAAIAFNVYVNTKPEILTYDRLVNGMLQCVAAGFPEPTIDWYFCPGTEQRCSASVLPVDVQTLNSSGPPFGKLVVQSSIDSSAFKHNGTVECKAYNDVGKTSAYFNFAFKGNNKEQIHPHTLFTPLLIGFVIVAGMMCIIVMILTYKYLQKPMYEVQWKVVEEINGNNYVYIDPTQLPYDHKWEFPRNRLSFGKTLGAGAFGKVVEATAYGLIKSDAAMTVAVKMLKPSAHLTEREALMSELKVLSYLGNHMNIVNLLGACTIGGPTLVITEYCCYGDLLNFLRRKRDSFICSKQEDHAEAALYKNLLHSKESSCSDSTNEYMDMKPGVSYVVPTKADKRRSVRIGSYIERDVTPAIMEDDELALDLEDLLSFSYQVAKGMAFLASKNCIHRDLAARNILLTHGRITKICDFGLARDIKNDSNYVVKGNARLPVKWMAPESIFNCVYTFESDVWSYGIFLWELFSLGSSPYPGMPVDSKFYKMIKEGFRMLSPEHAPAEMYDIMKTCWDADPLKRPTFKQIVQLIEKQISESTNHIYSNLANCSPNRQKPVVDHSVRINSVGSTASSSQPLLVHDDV

O=C(N[C@@H](C1CC1)C(F)(F)F)c1cc(-c2cnn3cc(-c4ccc(F)cc4)cnc23)cs1
inhibition [1]: 0% | inhibition [2]: 34% | fold change (FC) [3]: 0.07 | fold change (FC) [4]: 0

CC(C)[C@H](NC(=O)c1cc(-c2cnn3cc(-c4ccc(OCCN5CCCCC5)cc4)cnc23)cs1)C(F)(F)F
inhibition [5]: 41% | fold change (FC) [6]: 0.14 | fold change (FC) [7]: 0.03

CNC(=O)c1ccccc1Oc1nc(Nc2cc(OC)c(OC)c(OC)c2)ncc1Br
inhibition [8]: 21% | fold change (FC) [9]: 0.99 | fold change (FC) [10]: 0.03 | fold change (FC) [11]: 0 | fold change (FC) [12]: 0.14

From ChEMBL document CHEMBL5653631, “A Potent and Selective ULK1 Inhibitor Suppresses Autophagy and Sensitizes Cancer Cells to Nutrient Stress” (iScience, 2018)
